In ChEMBL document CHEMBL5247575 (J Med Chem, 2018):

test system: Escherichia coli; assay: Synergistic antibacterial activity against Escherichia coli DH10B assessed as cefepime MIC at 4 ug/ml by broth microdilution method; type: functional; conditions: dose 4 µg/ml

Question: For `N#C[C@@H]1CC[C@@H]2CN1C(=O)N2OS(=O)(=O)[O-].[Na+]`, which MIC is on record?
Answer: Its MIC is no more than 0.12 mg/L.

test system: Acinetobacter baumannii; assay: Synergistic antibacterial activity against Acinetobacter baumannii PR448 producing OXA-23 assessed as cefepime MIC at 4 ug/ml by broth microdilution method; type: functional; conditions: dose 4 µg/ml

Question: `N#C[C@@H]1CC[C@@H]2CN1C(=O)N2OS(=O)(=O)[O-].[Na+]` was tested. Which MIC did it give?
Answer: The MIC was 2 mg/L.

test system: Klebsiella pneumoniae; assay: Synergistic antibacterial activity against Klebsiella pneumoniae NY BS producing OXA-232 assessed as meropenem MIC at 4 ug/ml by broth microdilution method; type: functional; conditions: dose 4 µg/ml

Question: For `N#C[C@@H]1CC[C@@H]2CN1C(=O)N2OS(=O)(=O)[O-].[Na+]`, which MIC is on record?
Answer: The MIC was 0.25 mg/L.

test system: Klebsiella pneumoniae; assay: Synergistic antibacterial activity against Klebsiella pneumoniae jefferson 1775 producing OXA-48 assessed as meropenem MIC at 8 ug/ml by broth microdilution method; type: functional; conditions: dose 8 µg/ml

Question: For `N#C[C@@H]1CC[C@@H]2CN1C(=O)N2OS(=O)(=O)[O-].[Na+]`, which MIC is on record?
Answer: The MIC was no more than 0.12 mg/L.

test system: Escherichia coli; assay: Synergistic antibacterial activity against Escherichia coli DH10B assessed as meropenem MIC at 4 ug/ml by broth microdilution method; type: functional; conditions: dose 4 µg/ml

Question: Which MIC does the source give for `N#C[C@@H]1CC[C@@H]2CN1C(=O)N2OS(=O)(=O)[O-].[Na+]` here?
Answer: Its MIC is no more than 0.12 mg/L.

test system: Klebsiella pneumoniae; assay: Synergistic antibacterial activity against Klebsiella pneumoniae 729/1679 producing KPC-3 assessed as meropenem MIC at 4 ug/ml by broth microdilution method; type: functional; conditions: dose 4 µg/ml
How it was run: (§1)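 Broth microdilution per CLSI guidelines, using custom frozen panels. […] Each partner drug was also tested alone. MICs were run in triplicate and the modal value is reported.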

Question: Which MIC does the source give for `N#C[C@@H]1CC[C@@H]2CN1C(=O)N2OS(=O)(=O)[O-].[Na+]` here?
Answer: The MIC was no more than 0.12 mg/L.

test system: Klebsiella pneumoniae; assay: Synergistic antibacterial activity against Klebsiella pneumoniae 1084/1957 producing KPC-3 assessed as cefepime MIC at 8 ug/ml by broth microdilution method; type: functional; conditions: dose 8 µg/ml; how it was run: as §1

Question: For `N#C[C@@H]1CC[C@@H]2CN1C(=O)N2OS(=O)(=O)[O-].[Na+]`, which MIC is on record?
Answer: Its MIC is no more than 0.12 mg/L.

test system: Acinetobacter baumannii; assay: Synergistic antibacterial activity against Acinetobacter baumannii PR359 producing OXA-23 assessed as cefepime MIC at 8 ug/ml by broth microdilution method; type: functional; conditions: dose 8 µg/ml

Question: Which MIC does the source give for `N#C[C@@H]1CC[C@@H]2CN1C(=O)N2OS(=O)(=O)[O-].[Na+]` here?
Answer: The MIC was 8 mg/L.

test system: Acinetobacter baumannii; assay: Synergistic antibacterial activity against Acinetobacter baumannii PR474 producing OXA-23/24/40 assessed as meropenem MIC at 4 ug/ml by broth microdilution method; type: functional; conditions: dose 4 µg/ml

Question: `N#C[C@@H]1CC[C@@H]2CN1C(=O)N2OS(=O)(=O)[O-].[Na+]` was tested. Which MIC did it give?
Answer: Its MIC is greater than 16 mg/L.

test system: Acinetobacter baumannii; assay: Synergistic antibacterial activity against Acinetobacter baumannii PR440 producing OXA-23/24/40 assessed as meropenem MIC at 8 ug/ml by broth microdilution method; type: functional; conditions: dose 8 µg/ml

Question: With `N#C[C@@H]1CC[C@@H]2CN1C(=O)N2OS(=O)(=O)[O-].[Na+]` as the compound, how does the MIC read?
Answer: Its MIC is 2 mg/L.

test system: Escherichia coli; assay: Antibacterial activity against Escherichia coli DH10B transfected with pBC SK (-) KPC-3 by broth microdilution method; type: functional; conditions: not given

Question: For `N#C[C@@H]1CC[C@@H]2CN1C(=O)N2OS(=O)(=O)[O-].[Na+]`, which MIC is on record?
Answer: The MIC was greater than 16 mg/L.

test system: Pseudomonas aeruginosa; assay: Synergistic antibacterial activity against Pseudomonas aeruginosa CL232 assessed as cefepime MIC at 4 ug/ml by broth microdilution method; type: functional; conditions: dose 4 µg/ml

Question: Which MIC does the source give for `N#C[C@@H]1CC[C@@H]2CN1C(=O)N2OS(=O)(=O)[O-].[Na+]` here?
Answer: The MIC was greater than 16 mg/L.

test system: Acinetobacter baumannii; assay: Synergistic antibacterial activity against Acinetobacter baumannii PR363 producing OXA-23 assessed as cefepime MIC at 8 ug/ml by broth microdilution method; type: functional; conditions: dose 8 µg/ml

Question: Which MIC does the source give for `N#C[C@@H]1CC[C@@H]2CN1C(=O)N2OS(=O)(=O)[O-].[Na+]` here?
Answer: Its MIC is 8 mg/L.

test system: Acinetobacter baumannii; assay: Synergistic antibacterial activity against Acinetobacter baumannii PR359 producing OXA-23 assessed as meropenem MIC at 4 ug/ml by broth microdilution method; type: functional; conditions: dose 4 µg/ml

Question: `N#C[C@@H]1CC[C@@H]2CN1C(=O)N2OS(=O)(=O)[O-].[Na+]` was tested. Which MIC did it give?
Answer: The MIC was 4 mg/L.

test system: Pseudomonas aeruginosa; assay: Synergistic antibacterial activity against Pseudomonas aeruginosa 776 assessed as meropenem MIC at 8 ug/ml by broth microdilution method; type: functional; conditions: dose 8 µg/ml

Question: How did the MIC turn out when `N#C[C@@H]1CC[C@@H]2CN1C(=O)N2OS(=O)(=O)[O-].[Na+]` was run?
Answer: Its MIC is greater than 16 mg/L.

test system: Pseudomonas aeruginosa; assay: Antibacterial activity against Pseudomonas aeruginosa 839 by broth microdilution method; type: functional; conditions: not given

Question: How did the MIC turn out when `N#C[C@@H]1CC[C@@H]2CN1C(=O)N2OS(=O)(=O)[O-].[Na+]` was run?
Answer: The MIC was greater than 16 mg/L.

test system: Bacteria; assay: Inhibition of bacteria ADC-7 assessed as second order rate constant K2/K using nitrocefin as substrate; conditions: not given

Question: With `N#C[C@@H]1CC[C@@H]2CN1C(=O)N2OS(=O)(=O)[O-].[Na+]` as the compound, how does the K read?
Answer: The K was 1.9 10^4/M/s.

test system: Escherichia coli; assay: Synergistic antibacterial activity against Escherichia coli DH10B transfected with pBC SK (-) OXA-48 assessed as cefepime MIC at 8 ug/ml by broth microdilution method; type: functional; conditions: dose 8 µg/ml; how it was run: as §1

Question: `N#C[C@@H]1CC[C@@H]2CN1C(=O)N2OS(=O)(=O)[O-].[Na+]` was tested. Which MIC did it give?
Answer: The MIC was no more than 0.12 mg/L.

test system: Acinetobacter baumannii; assay: Synergistic antibacterial activity against ADC deleted Acinetobacter baumannii transfected with pWH1266 producing OXA-24/40 assessed as cefepime MIC at 4 ug/ml by broth microdilution method; type: functional; conditions: dose 4 µg/ml

Question: With `N#C[C@@H]1CC[C@@H]2CN1C(=O)N2OS(=O)(=O)[O-].[Na+]` as the compound, how does the MIC read?
Answer: Its MIC is 16 mg/L.

test system: Klebsiella pneumoniae; assay: Synergistic antibacterial activity against Klebsiella pneumoniae NY BS producing OXA-232 assessed as cefepime MIC at 4 ug/ml by broth microdilution method; type: functional; conditions: dose 4 µg/ml

Question: With `N#C[C@@H]1CC[C@@H]2CN1C(=O)N2OS(=O)(=O)[O-].[Na+]` as the compound, how does the MIC read?
Answer: The MIC was 0.5 mg/L.

test system: Klebsiella pneumoniae; assay: Synergistic antibacterial activity against Klebsiella pneumoniae 1315/2198 producing KPC-3 assessed as cefepime MIC at 4 ug/ml by broth microdilution method; type: functional; conditions: dose 4 µg/ml; how it was run: as §1

Question: `N#C[C@@H]1CC[C@@H]2CN1C(=O)N2OS(=O)(=O)[O-].[Na+]` was tested. Which MIC did it give?
Answer: Its MIC is 0.25 mg/L.
